Source: ChEMBL document CHEMBL2424598, “Identification and optimization of pteridinone Toll-like receptor 7 (TLR7) agonists for the oral treatment of viral hepatitis” (J Med Chem, 2013)

Tested on: Cynomolgus monkey
Assay: Agonist activity at […] in cynomolgus monkey assessed as increase of serum IFNalpha level at 0.3 mg/kg, po after 1 to 24 hrs by ELISA
Type: functional, Macaca fascicularis
Summary of the method: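 Healthy male cynomolgus monkeys, n = 3 per group, dosed either by 30 min iv infusion or orally. Serum was sampled predose and at 1, 2, 4, 8, 12 and 24 h postdose. IFN-α was measured by species-specific ELISA (limit of detection 130 pg/mL) and reported as mean peak serum level ± SD.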

**Q.** Which Activity does the source give for `CCCCOc1nc(N)c2c(n1)N(Cc1cccc(CN3CCCC3)c1)CC(=O)N2` [VESATOLIMOD] here?
**A.** Its Activity is 763 pg/mL.
